From paper PMC7069368 (MedChemComm, 2019)
Entries after “also recorded” stand apart in the source; their conditions may differ. Marks after values point to notes of the source that are not given here.

Key:
[1] = Thermodynamic solubility assay; type: physicochemical; settings: in vitro ADME, data not shown
Outline: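 Solid test compound (0.2–0.5 mg) was saturated in PBS and shaken at 900 rpm, room temperature, for 48 h. It was centrifuged 30 min at 10 000×g, 23 °C. The supernatant was diluted 10–1000× in acetonitrile/H₂O (50/50) in two steps and quantified by LC-MS/MS.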

[2] = system: Caco-2 cell monolayers; assay: Caco-2 permeability; settings: in vitro ADME, data not shown
Outline: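 Caco-2 monolayers (passage 94–105) were grown on permeable filters and used on day 21 after seeding. Filters were washed with pre-warmed HBSS. Drug solution (1 μM, prewarmed to 37 °C) was applied as donor to the apical or basolateral side. Both chambers were at pH 7.4.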

[3] = system: HeLa cells; settings: 10 μM compound; % of cell growth; data provided from previous studies ref 10, 11; cited from earlier work
[4] = Ames test; cited from earlier work
[5] = Pharmacokinetics in mice; type: in vivo; settings: mouse, PO 10 mg kg^–1 in lipid emulsion
Outline: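 Female C3H mice (9-week C3H/HeOuJ or 22-week C3H/HeJ, by compound) got 10 mg kg⁻¹ as a 100 μL gavage, three per dose and route. The vehicle was 55% capmul, 15% akomed, 15% ethanol and 15% cremophor, emulsified with lukewarm water. Tail-vein blood (20 μL) was taken at 0.5, 1, 2, 4, 8 and 24 h and mixed with acetonitrile. It was methanol-extracted and quantified against spiked blank mouse blood standards.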

[6] = system: C. trachomatis serovar D; assay: C. trachomatis in vivo infection model; parameters: species or system mouse
Outline: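 Female C3H/HeJ mice, 8 weeks old, got 2.4 mg medroxyprogesterone acetate s.c. 10 and 3 days pre-infection. Vaginal mucus was swabbed away before intravaginal inoculation (5000 […], 10 μL SPG), with 30 min inverted under anaesthesia. Gavage of 100 μL of 2.33 mg mL⁻¹ in capmul/akomed/cremophor/EtOH water emulsion (n=9), vehicle alone (n=9), or 2 mg mL⁻¹ doxycycline (n=6) began at 10 h, then every 12 h for 7 days.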

[7] = system: C. trachomatis serovar L2; assay: Reinfect assay; type: cell-based, Chlamydia trachomatis
Outline: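 HeLa 229 cells were infected with serovar L2 EBs in HBSS at MOI 0.3–0.5. Test compound (2.5 or 1 μM in RPMI) was added at 1 h, then incubated 44–48 h. Cells were lysed with cold water, and EBs in SPG were 10-fold serially diluted onto fresh HeLa cells. After 44–46 h, cells were methanol-fixed and stained (anti-Chlamydia/FITC, DAPI). IFUs were counted by automated microscopy and given as % of DMSO control. Three independent experiments, duplicates.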

Row | Structure (SMILES) | HeLa viability 10 μM (%) [3] | Mutagenic potential [4] | Oral uptake / oral data (in words) [5] | also measured
1 | Nc1c(Cc2cccc3ccccc23)c(C2CC2)c2n(c1=O)C(C(=O)Nc1ccccc1)CS2 (stereo not drawn) [Compound 2] | 101 ± 3 ^a % | no mutagenic potential | – | Solubility (in words) [1]: poor solubility; Permeability (in words) [2]: moderate permeability
2 | Nc1c(Cc2cccc3ccccc23)c(C2CC2)c2n(c1=O)C(n1cc(-c3ccccc3)nn1)CS2 (stereo not drawn) [Compound 3] | 105 ± 4 ^a % | no mutagenic potential | too low to be able to be quantified | –
3 | COc1c(Cc2cccc(C)c2C)cc(=O)n2c1SCC2C(=O)Nc1cc(C)cc(F)c1 (stereo not drawn) [Compound 18, 7-(2,3-Dimethylbenzyl)-N-(3-fluoro-5-methylphenyl)-8-methoxy-5-oxo-2,3-dihydrothiazolo[3,2-a]pyridine-3-carboxamide] | – | – | too low to allow for proper determination of pharmacokinetic parameters; also recorded: too low to be able to be quantified | –
4 | O=C(Nc1ccccc1)C1CSc2c(C3CC3)c(Cc3cccc4ccccc34)cc(=O)n21 (stereo not drawn) [Compound 24, 8-cyclopropyl-7-(naphthalen-1-ylmethyl)-5-oxo-N-phenyl-3,5-dihydro-2H-thiazolo[3,2-a]pyridine-3-carboxamide] | 100 ± 4 ^a % | – | – | –
5 | CS(=O)(=O)Nc1c(Cc2cccc3ccccc23)cc(=O)n2c1SCC2C(=O)Nc1ccccc1 (stereo not drawn) [Compound 30, 8-(Methylsulfonamido)-7-(naphthalen-1-ylmethyl)-5-oxo-N-phenyl-2,3-dihydrothiazolo[3,2-a]pyridine-3-carboxamide] | – | – | – | Effect on vaginal C. trachomatis infection (IFUs per vaginal swab) ([6]; C3H/HeJ mice, 10 mg kg^–1 oral gavage twice a day for 7 days): the course of infection was not improved; also recorded: did not affect vaginal C. trachomatis infection; Tolerability (vital signs) ([6]; mice, 10 mg kg^–1 oral gavage twice a day): no negative vital signs; Concentrations inhibiting C. trachomatis infectivity (in words) [7]: low micromolar concentrations
